This note sets out measurements from ChEMBL document CHEMBL1124231, “Structure-activity relationships among analogues of pemedolac, cis-1-ethyl-1,3,4,9-tetrahydro-4-(phenylmethyl)pyrano[3,4-b]indo le-1-a cetic acid, a potent analgesic agent” (J Med Chem, 1988).

Data set [1] has as its system Mus musculus. Put plainly: Inhibition against writhing induced by Phenylbenzoquinone in male swiss albino mice at 25 mg/kg. The data set is classed as functional. The method in brief:
(§1)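 Mice in groups of 10, fasted overnight, dosed by gastric gavage with compound or vehicle (0.5% Tween 80 in distilled water). PBQ given ip 1 h later (0.15 mL of 0.02% per 10 g body weight). Writhes counted per mouse over the following 15 min. […] Benzylamine salts dosed as free acid.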

Data set [2] relates to Rattus norvegicus. Nature of the data set: Inhibition against adjuvant-induced paw edema at a dose of 25 mg/kg in male Sprague-Dawley rats. The data set is classed as functional. Put shortly: (§2)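 Male Sprague-Dawley rats (180–200 g), left hindpaw injected intradermally with 0.1 mL Freund's complete adjuvant. Compound or vehicle given by gastric gavage just before FCA (day 0) and at 24 and 48 h. Paw volume read by plethysmometer before FCA and on day 3. Edema is the day 0 to day 3 volume difference, averaged per group.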

Data set [3] concerns Mus musculus. Put plainly: Inhibition against writhing induced by Phenylbenzoquinone in male swiss albino mice at 10 mg/kg. The data set is classed as functional. Put shortly: as §1
Data set [4] is described as follows: Partition coefficient (logP). The data set is classed as physicochemical. The following applies: octanol/water. Put shortly:
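Calculated by computer program, not measured experimentally.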

For data set [5], the species on record is Mus musculus. Put plainly: Inhibition against writhing induced by Phenylbenzoquinone in male swiss albino mice. The data set is classed as functional. The method in brief:
as §1

The nature of data set [6]: Inhibitory activity against prostaglandin biosynthesis in stimulated chondrocyte cell culture. The data set is classed as functional.
Data set [7] relates to Rattus norvegicus. Nature of the data set: Inhibition against adjuvant-induced paw edema at a dose of 25 mg/kg in Male Sprague-Dawley rats. The data set is classed as functional. The method in brief:
as §2

The test system of data set [8] is Mus musculus. Nature of the data set: Inhibition against writhing induced by Phenylbenzoquinone in male swiss albino mice; at 25 mg/kg. The data set is classed as functional. Put shortly:
as §1

Data set [9] concerns Mus musculus. Nature of the data set: Inhibition against writhing induced by Phenylbenzoquinone in male swiss albino mice at 200 mg/kg. The data set is classed as functional. The method in brief: as §1

Where only a bound is given, the exact number is not on record here.

Take `CCC1(CC(=O)O)CC[C@@H](Cc2ccccc2)c2c1[nH]c1ccccc21` (stereo not given in full): the inhibition in vivo at 25 mg/kg with Mus musculus [1] was 4%; with Rattus norvegicus [2], 42%.
In the data set on Mus musculus [3], `CCC1(CC(=O)O)CC[C@@H](Cc2ccccc2)c2c1[nH]c1c(C)cccc21` (stereo not given in full) yielded an inhibition in vivo at 10 mg/kg of 5%. Further, in the data set with Rattus norvegicus [2], the inhibition in vivo at 25 mg/kg amounted to 24%.
Regarding `C=CC[C@H]1CCC(CC)(CC(=O)O)c2[nH]c3c(CCC)cccc3c21` (stereo not given in full), the logP in data set [4] was found to be 6.9. In the data set listed under Mus musculus [5], this compound showed an ED50 of 28.7 mg/kg. The inhibition in vivo at 25 mg/kg in the data set with Rattus norvegicus [2] was 39%.
In data set [4], `C=CC[C@H]1CCC(CC)(CC(=O)O)c2[nH]c3ccccc3c21` (stereo not given in full) returned a logP of 5.2. In data set [6], this compound came in with an IC50 of 50 nM. In the data set filed under Mus musculus [5], the ED50 came to 19.6 mg/kg.
In the case of `C=CC[C@@H]1COC(CC)(CC(=O)O)c2[nH]c3c(CC)cccc3c21` (stereo not given in full), the inhibition in vivo at 25 mg/kg came out at 33% with Mus musculus [1] and 55% in the data set on Rattus norvegicus [2].
On to `C=CC[C@@H]1COC(CC)(CC(=O)O)c2[nH]c3c(C)cccc3c21` (stereo not given in full), for which the IC50 in data set [6] is > 10000 nM. Also, the inhibition in vivo at 25 mg/kg with Mus musculus [1] stood at 15%; with Rattus norvegicus [2] it was 31%.
On to `CCc1cccc2c3c([nH]c12)C(CC)(CC(=O)O)CC[C@@H]3c1ccccc1` (stereo not given in full), for which the inhibition in vivo at 25 mg/kg stood at 17% in the data set on Mus musculus [1] and 12% in the data set with Rattus norvegicus [2].
As for `C=CC[C@H]1COC(CC)(CC(=O)O)c2[nH]c3c(C)cccc3c21` (stereo not given in full), the logP in data set [4] was determined as 4. This compound also yielded an IC50 in data set [6] of 200 nM. Besides, the results for the inhibition in vivo at 25 mg/kg with Mus musculus [1] and in the data set on Rattus norvegicus [2] were 10% and 54%, respectively.
The compound `C=CC[C@H]1COC(CC)(CC(=O)O)c2[nH]c3ccccc3c21` (stereo not given in full) showed a logP in data set [4] of 3.3. This compound also showed an IC50 in data set [6] of 120 nM. Further, the inhibition in vivo at 25 mg/kg with Mus musculus [1] was 21%; with Rattus norvegicus [7], 46%.
`CCC1(CC(=O)O)CC[C@H](Cc2ccccc2)c2c1[nH]c1c(C)cccc21` (stereo not given in full) came in with a logP in [4] of 6.9. The same compound registered an ED50 in the data set listed under Mus musculus [5] of 3.4 mg/kg. Further, the inhibition in vivo at 25 mg/kg in the data set with Rattus norvegicus [2] is 43%.
For the compound `CCC1(CC(=O)O)OC[C@H](CCc2ccccc2)c2c1[nH]c1ccccc21` (stereo not given in full), the inhibition in vivo at 25 mg/kg in the data set with Mus musculus [8] and in the data set on Rattus norvegicus [2] was 0% in each case.
`CCc1cccc2c3c([nH]c12)C(CC)(CC(=O)O)CC[C@H]3c1ccccc1` (stereo not given in full): the inhibition in vivo at 25 mg/kg in the data set on Mus musculus [1] is 28%; in the data set with Rattus norvegicus [2], 37%.
With `CCc1cccc2c3c([nH]c12)C(CC)(CC(=O)O)OCC3` (stereo not given) [ETODOLAC], the IC50 in data set [6] amounted to 23 nM.
For `C=CC[C@@H]1COC(CC)(CC(=O)O)c2[nH]c3ccccc3c21` (stereo not given in full), the half-inhibitory concentration (IC50) in data set [6] was > 10000 nM. Moreover, the inhibition in vivo at 25 mg/kg in the data set on Mus musculus [1] turned out to be 25%; with Rattus norvegicus [2] it was 30%.
In the case of `C=CC[C@@H]1COC(CC)(CC(=O)O)c2[nH]c3c(CCC)cccc3c21` (stereo not given in full), the inhibition in vivo at 25 mg/kg was 2% in the data set with Mus musculus [1] and 36% in the data set with Rattus norvegicus [2].
As to `CCc1cccc2c3c([nH]c12)C(CC)(CC(=O)O)CC[C@@H]3CC1CC1` (stereo not given in full), the inhibition in vivo at 25 mg/kg was found to be 0% in the data set on Mus musculus [1] and 19% in the data set with Rattus norvegicus [2].
On the same counts, the results for `CCc1cccc2c3c([nH]c12)C(CC)(CC(=O)O)CC[C@H]3Cc1ccccc1` (stereo not given in full) are 15% and 6%.
Consider `CCC1(CC(=O)O)OC[C@@H](CCc2ccccc2)c2c1[nH]c1ccccc21` (stereo not given in full), for which the values for the inhibition in vivo at 25 mg/kg in the data set on Mus musculus [8] and in the data set on Rattus norvegicus [2] were 0% and 20%, respectively.
For `CCC1(CC(=O)O)OC[C@H](Cc2ccccc2)c2c1[nH]c1c(C)cccc21` (stereo not given in full), the logP in [4] was determined as 5. The compound further registered an ED50 in the data set filed under Mus musculus [5] of 4.7 mg/kg. Moreover, in the data set on Rattus norvegicus [2], the inhibition in vivo at 25 mg/kg was 47%.
In the case of `C=C[C@@H]1CCC(CC)(CC(=O)O)c2[nH]c3c(CC)cccc3c21` (stereo not given in full), the results for the inhibition in vivo at 25 mg/kg with Mus musculus [1] and in the data set with Rattus norvegicus [2] were 0% and 62%, respectively.
In [4], `C=CC[C@H]1CCC(CC)(CC(=O)O)c2[nH]c3c(C)cccc3c21` (stereo not given in full) had a logP of 5.8. This compound returned an IC50 in data set [6] of 50 nM. It took a dose of 8.3 mg/kg to reach the 50% effect level in the data set listed under Mus musculus [5] (ED50).
For the compound `CCC1(CC(=O)O)CC[C@H](Cc2ccccc2)c2c1[nH]c1ccccc21` (stereo not given in full), the logP in [4] turned out to be 6.2. Half-maximal inhibition in data set [6] (IC50) required 11 nM. In addition, the ED50 in the data set filed under Mus musculus [5] was 1.2 mg/kg. In addition, in the data set with Rattus norvegicus [2], the inhibition in vivo at 25 mg/kg came out at 49%.
`CCc1cccc2c3c([nH]c12)C(CC)(CC(=O)O)CCC3` (stereo not given): the logP in data set [4] came to 5.3. In [6], the IC50 came to 20 nM.
As to `CCC1(CC(=O)O)OC[C@H](Cc2ccccc2)c2c1[nH]c1ccccc21` (single isomer, unassigned) [DEXPEMEDOLAC], the logP in [4] was found to be 4.4. This compound also came in with an IC50 in [6] of 23 nM. The compound further yielded an ED50 in the data set filed under Mus musculus [5] of 2 mg/kg. Further, the inhibition in vivo at 25 mg/kg in the data set with Rattus norvegicus [2] came to 37%.
Consider `COc1ccc2c(c1)c(CC(=O)O)c(C)n2C(=O)c1ccc(Cl)cc1` [INDOMETHACIN], for which the IC50 in data set [6] came to 11 nM. This compound came in with an ED50 in the data set listed under Mus musculus [5] of 1.5 mg/kg.
`C=CC[C@H]1CCC(CC)(CC(=O)O)c2[nH]c3c(CC)cccc3c21` (stereo not given in full) gave a logP in data set [4] of 6.3. In data set [6], this compound returned an IC50 of 15 nM. In the data set filed under Mus musculus [5], this compound registered an ED50 of 10.6 mg/kg. For the same compound, in the data set with Rattus norvegicus [2], the inhibition in vivo at 25 mg/kg stood at 44%.
For `C=CC[C@H]1COC(CC)(CC(=O)O)c2[nH]c3c(CCC)cccc3c21` (stereo not given in full), the ED50 in the data set listed under Mus musculus [5] was determined as 9.5 mg/kg. The inhibition in vivo at 25 mg/kg in the data set with Rattus norvegicus [2] was found to be 32%.
In the data set with Mus musculus [9], `C=CC[C@@H]1CCC(CC)(CC(=O)O)c2[nH]c3c(CC)cccc3c21` (stereo not given in full) registered an inhibition in vivo at 200 mg/kg of 23%. Further, in the data set on Rattus norvegicus [2], the inhibition in vivo at 25 mg/kg worked out at 35%.
`C=CC[C@H]1CC[C@](CC)(CC(=O)O)c2[nH]c3c(CC)cccc3c21` returned an IC50 in data set [6] of 4000 nM. The figures for the inhibition in vivo at 25 mg/kg with Mus musculus [1] and with Rattus norvegicus [2] were 5% and 0%, respectively.
Take `CCC1(CC(=O)O)OC[C@@H](Cc2ccccc2)c2c1[nH]c1c(C)cccc21` (stereo not given in full): the inhibition in vivo at 25 mg/kg amounted to 11% in the data set on Mus musculus [1] and 40% in the data set on Rattus norvegicus [2].
For the compound `C=CCC[C@H]1CCC(CC)(CC(=O)O)c2[nH]c3c(CC)cccc3c21` (stereo not given in full), the inhibition in vivo at 25 mg/kg in the data set on Mus musculus [1] is 2%; in the data set on Rattus norvegicus [2], 43%.
Consider `C=CC[C@H]1CC[C@@](CC)(CC(=O)O)c2[nH]c3c(CC)cccc3c21`, for which the IC50 in data set [6] turned out to be 15 nM. Besides, the figures for the inhibition in vivo at 25 mg/kg in the data set on Mus musculus [1] and in the data set with Rattus norvegicus [2] were 94% and 54%, respectively.
As to `C=CCC[C@@H]1CCC(CC)(CC(=O)O)c2[nH]c3c(CC)cccc3c21` (stereo not given in full), the figures for the inhibition in vivo at 25 mg/kg with Mus musculus [1] and in the data set with Rattus norvegicus [2] were 0% and 16%, respectively.
`CCc1cccc2c3c([nH]c12)C(CC)(CC(=O)O)OC[C@@H]3Cc1ccccc1` (stereo not given in full) had a logP in data set [4] of 5.6. Also, the inhibition in vivo at 25 mg/kg in the data set on Rattus norvegicus [2] worked out at 15%.
The compound `CCC[C@H]1CCC(CC)(CC(=O)O)c2[nH]c3c(CC)cccc3c21` (stereo not given in full) came in with an inhibition in vivo at 25 mg/kg in the data set with Mus musculus [1] of 15%.
`CCc1cccc2c3c([nH]c12)C(CC)(CC(=O)O)CC[C@@H]3Cc1ccccc1` (stereo not given in full) displayed a logP in [4] of 7.4. The same compound gave an ED50 in the data set filed under Mus musculus [5] of 22.3 mg/kg. Besides, the inhibition in vivo at 25 mg/kg in the data set with Rattus norvegicus [2] was found to be 38%.
Regarding `C=CC[C@H]1COC(CC)(CC(=O)O)c2[nH]c3c(CC)cccc3c21` (stereo not given in full), the logP in data set [4] came out at 4.5. Also, the IC50 in data set [6] was found to be 300 nM. Also, in the data set filed under Mus musculus [5], the ED50 was 6.2 mg/kg.
Take `C=C[C@H]1CCC(CC)(CC(=O)O)c2[nH]c3c(CC)cccc3c21` (stereo not given in full): the values for the inhibition in vivo at 25 mg/kg in the data set with Mus musculus [1] and in the data set with Rattus norvegicus [2] were 21% and 30%, respectively.
